Data reported in paper PMC8958509 (Journal of Medicinal Chemistry, 2022).

Legend:
[1] = test system: C. difficile UNT103-1 (VA11); experiment: Hamster C. difficile infection model; type: in vivo, Golden Syrian hamsters
How it was run: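 Male Golden Syrian hamsters (80-90 g), singly housed, were infected orally by gavage three times with a sporulation-medium culture diluted to OD600 1 (~1.0 × 10^9 CFU/mL). […] Starting 18 h later (day 2), test compound, comparators or vehicle were given QD by oral gavage for 5 days. Survival was monitored through day 21.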

[2] = test system: C. difficile contemporary clinical isolates; experiment: MIC against contemporary clinical isolates; type: cell-based, Clostridioides difficile
[3] = test system: H. pylori contemporary clinical isolates; experiment: MIC against contemporary clinical isolates; type: cell-based, Helicobacter pylori
G. Vaginalis MMX 5973 = experiment: Spontaneous resistance frequency and MPC; type: cell-based, Gardnerella vaginalis
C. difficile MMX 4381 = experiment: Spontaneous resistance frequency and MPC; type: cell-based, Clostridioides difficile
[4] = test system: clinical isolates of H. pylori, C. difficile, and G. vaginalis; experiment: MIC against contemporary clinical isolates; type: cell-based
H. pylori MMX 3719 = experiment: Spontaneous resistance frequency and MPC; type: cell-based, Helicobacter pylori
[5] = test system: H. pylori Rif-resistant, Mtz-resistant strains; experiment: MIC comparison, H. pylori resistant mutant panel; type: cell-based, Helicobacter pylori
[6] = test system: H. pylori SS1 (CagA+, VacA+); experiment: Mouse H. pylori infection model; type: in vivo, C57/BL6 mice; conditions: 45 mg/kg bid oral, 7 days, day 7
How it was run: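 Male C57/BL6 mice (20-25 g) received 0.25 mL gavage inocula on three days (6.40, 6.90, 7.15 log₁₀ CFU). Inocula were 5-day Columbia laked-horse-blood-agar growth suspended in saline to OD530 1.5-2.0. From 7 days post-inoculation, test compound, controls or vehicle were dosed bid by gavage for 7 days. Stomach CFU were counted ~18-20 h post-dose on Dent-supplemented plates (microaerobic, 37 °C, 6-7 days); LOQ <2.35 log₁₀ CFU/stomach.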

Tissue distribution = type: in vivo, Sprague–Dawley rats
[7] = test system: G. vaginalis contemporary clinical isolates; experiment: MIC against contemporary clinical isolates; type: cell-based, Gardnerella vaginalis
[8] = C. difficile isolates China (N = 46)
[9] = C. difficile isolates USA (N = 50)
[10] = H. pylori isolates China (N = 49)
[11] = G. Vaginalis MMX 5973, conc. 0.5 μg/mL
[12] = G. Vaginalis MMX 5973, conc. 1 μg/mL
[13] = G. Vaginalis MMX 5973, conc. 2 μg/mL
[14] = G. Vaginalis MMX 5973, conc. 4 μg/mL
[15] = C. difficile MMX 4381, conc. 1 μg/mL
[16] = C. difficile MMX 4381, conc. 2 μg/mL
[17] = C. difficile MMX 4381, conc. 4 μg/mL
[18] = H. pylori MMX 3719, conc. 0.5 μg/mL
[19] = H. pylori MMX 3719, conc. 1 μg/mL
[20] = H. pylori MMX 3719, conc. 2 μg/mL
[21] = H. pylori MMX 3719, conc. 4 μg/mL

## Cc1ncc([N+](=O)[O-])n1CCO [metronidazole, reference compound]
[1]; 100 mg/kg QD oral, by day 4
  mortality: 100%
[2]; [8]
  MIC range: ≤0.06 to 32 µg/mL
[2]; [9]
  MIC range: 0.12 to 4 µg/mL

## CO[C@H]1/C=C/O[C@@]2(C)Oc3c(C)c(O)c4c(O)c(c(/C=N/N5CCN(C)CC5)c(O)c4c3C2=O)NC(=O)/C(C)=C\C=C\[C@H](C)[C@H](O)[C@@H](C)[C@@H](O)[C@@H](C)[C@H](OC(C)=O)[C@@H]1C [rifampin, reference compound]
[3]; [10]
  MIC range: ≤60 to 64000 ng/mL

## CO[C@H]1/C=C/O[C@@]2(C)Oc3c(C)c(O)c4c(c3C2=O)C2=NC3(CCN(CCn5c([N+](=O)[O-])cnc5C)CC3)NC2=C(NC(=O)/C(C)=C\C=C\[C@H](C)[C@H](O)[C@@H](C)[C@@H](O)[C@@H](C)[C@H](OC(C)=O)[C@@H]1C)C4=O [Compound 10, 4-Deoxy-3,4-[2-spiro-[1-[2-(2-methyl-5-nitro-imidazol-1-yl)ethyl]-piperidin-4-yl]]-(1H)-imidazo-(2,5-dihydro)rifamycin S]
G. Vaginalis MMX 5973; [11]
  resistant colonies identified, mean: 0
  resistant colonies identified, test 1: 0
  resistant colonies identified, test 2: 0
G. Vaginalis MMX 5973; G. Vaginalis MMX 5973, conc. 0.5 μg/mL, inoculum 4.50 × 10^8 CFU
  spontaneous resistance frequency: <2 × 10^–9
G. Vaginalis MMX 5973; [12]
  resistant colonies identified, mean: 0
  resistant colonies identified, test 1: 0
  resistant colonies identified, test 2: 0
  spontaneous resistance frequency: <2 × 10^–9
G. Vaginalis MMX 5973; [13]
  resistant colonies identified, mean: 0
  resistant colonies identified, test 1: 0
  resistant colonies identified, test 2: 0
  spontaneous resistance frequency: <2 × 10^–9
G. Vaginalis MMX 5973; [14]
  resistant colonies identified, mean: 0
  resistant colonies identified, test 1: 0
  resistant colonies identified, test 2: 0
  spontaneous resistance frequency: <2.00 × 10^–9
G. Vaginalis MMX 5973; G. vaginalis MMX 5973, all concentrations tested
  spontaneous frequency of mutation: < 2 × 10^–9 μg/mL
C. difficile MMX 4381; C. difficile MMX 4381, conc. 0.5 μg/mL
  resistant colonies identified, test 1: 0
C. difficile MMX 4381; C. difficile MMX 4381, conc. 0.5 μg/mL, inoculum 1.23 × 10^9 CFU
  spontaneous resistance frequency: 8 × 10^–10
C. difficile MMX 4381; [15]
  resistant colonies identified, mean: 0
  resistant colonies identified, test 1: 0
  resistant colonies identified, test 2: 0
  spontaneous resistance frequency: <8 × 10^–10
C. difficile MMX 4381; [16]
  resistant colonies identified, mean: 0
  resistant colonies identified, test 1: 0
  resistant colonies identified, test 2: 0
  spontaneous resistance frequency: <8 × 10^–10
C. difficile MMX 4381; [17]
  resistant colonies identified, mean: 0
  resistant colonies identified, test 1: 0
  resistant colonies identified, test 2: 0
  spontaneous resistance frequency: <8 × 10^–10
C. difficile MMX 4381; C. difficile MMX 4381, lowest concentration tested
  spontaneous frequency of mutation: 8 × 10^–10
[4]
  MIC90: < 1 µg/mL
[3]; [10]
  MIC range: ≤2 to 1000 ng/mL
[3]; H. pylori isolates USA (N = 200)
  MIC range: ≤1 to 2000 ng/mL
H. pylori MMX 3719; H. pylori MMX 3719, all concentrations tested
  spontaneous frequency of mutation: < 5 × 10^–9 μg/mL
H. pylori MMX 3719; [18]
  resistant colonies identified, mean: 0
  resistant colonies identified, test 1: 0
  resistant colonies identified, test 2: 0
H. pylori MMX 3719; H. pylori MMX 3719, conc. 0.5 μg/mL, inoculum 1.90 × 10^8 CFU
  spontaneous resistance frequency: <5 × 10^–9
H. pylori MMX 3719; [19]
  resistant colonies identified, mean: 0
  resistant colonies identified, test 1: 0
  resistant colonies identified, test 2: 0
  spontaneous resistance frequency: <5 × 10^–9
H. pylori MMX 3719; [20]
  resistant colonies identified, mean: 0
  resistant colonies identified, test 1: 0
  resistant colonies identified, test 2: 0
  spontaneous resistance frequency: <5 × 10^–9
H. pylori MMX 3719; [21]
  resistant colonies identified, mean: 0
  resistant colonies identified, test 1: 0
  resistant colonies identified, test 2: 0
  spontaneous resistance frequency: <5 × 10^–9
[1]; 5 mg/kg QD oral, days 7–9
  mortality: 10–30%
[1]; 5 mg/kg QD oral, during the 5-day dosing regimen
  survival: 100%
[1]; 15 mg/kg QD oral days 2–6, through day 21
  survival: 100%
[1]; 45 mg/kg QD oral days 2–6, through day 21
  survival: 100%
[5]; Mtz-resistant strain (CB1573)
  fold more active than the 1:1 molar combination of the parent drugs: 1- to 125 fold
[5]; Rif-resistant strains (CB1902, CB1903 and CB1614)
  fold more active than the 1:1 molar combination of the parent drugs: 4- to 128 fold
[5]; dual Rif-resistant, Mtz-resistant strains (CB1771 and CB1893)
  fold more active than Rif, Rbt, or Mtz: 32- to 64 fold
[2]; [8]
  MIC range: ≤0.06 to 2 µg/mL
[2]; [9]
  MIC range: ≤0.002 to 4 µg/mL
[6]
  mean bacterial stomach titer: 1.70 log10 CFU
Tissue distribution; ascites fluid, 24 h
  TNP-2198 concentration: BLOQ
Tissue distribution; brain, 12 h
  TNP-2198 concentration: BLOQ
Tissue distribution; brain, 24 h
  TNP-2198 concentration: BLOQ
Tissue distribution; plasma, 24 h
  TNP-2198 concentration: BLOQ
Tissue distribution; stomach content, 0.5 h
  TNP-2198 concentration: 3,264,000 ng/g
Tissue distribution; stomach content, 2 h
  TNP-2198 concentration: 1,750,320 ng/g
Tissue distribution; vaginal tissue, 24 h
  TNP-2198 concentration: BLOQ
[7]; G. vaginalis isolates China (N = 24)
  MIC range: ≤4 to 60 ng/mL
[7]; G. vaginalis isolates USA (N = 101)
  MIC range: ≤4 to 60 ng/mL
